Key:
[1] = system: Mus musculus; test: In vivo inhibition of glutaminyl cyclase in ICR mouse brain extract assessed as decrease in levels of human pyroglutamyl-beta-amyloid (1 to 40) containing N-terminal pyroglutamte at position 3 at 25 mg/kg, icv measured next day by sandwich ELISA relative to control; assay type: functional; details: central
How it was run: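 Male ICR mice (25 g, n = 4) received icv injection of human Aβ3-40 (5 μL of 1 μg/μL in PBS, 5 µg) into deep cortical/hippocampal tissue via stereotaxic frame, then compound at 25 mg/kg icv. Brain extracts taken next day; Aβ N3pE-40 quantified by sandwich ELISA, expressed as % inhibition versus vehicle control.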

[2] = system: HT-22; test: Cytotoxicity against mouse HT22 cells assessed as decrease in cell viability at 10 uM by MTT assay relative to control; assay type: cell-based; details: ht-22, 10 µM
How it was run: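 HT-22 immortalized hippocampal neuronal cells incubated with compound at 10 μM; viability read by MTT assay and expressed as % of control.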

[3] = biological target: hERG (KCNH2) (Homo sapiens, UniProt Q12809); test: Inhibition of human ERG at 10 uM relative to control
Chain of hERG (KCNH2) (Q12809 whole entry): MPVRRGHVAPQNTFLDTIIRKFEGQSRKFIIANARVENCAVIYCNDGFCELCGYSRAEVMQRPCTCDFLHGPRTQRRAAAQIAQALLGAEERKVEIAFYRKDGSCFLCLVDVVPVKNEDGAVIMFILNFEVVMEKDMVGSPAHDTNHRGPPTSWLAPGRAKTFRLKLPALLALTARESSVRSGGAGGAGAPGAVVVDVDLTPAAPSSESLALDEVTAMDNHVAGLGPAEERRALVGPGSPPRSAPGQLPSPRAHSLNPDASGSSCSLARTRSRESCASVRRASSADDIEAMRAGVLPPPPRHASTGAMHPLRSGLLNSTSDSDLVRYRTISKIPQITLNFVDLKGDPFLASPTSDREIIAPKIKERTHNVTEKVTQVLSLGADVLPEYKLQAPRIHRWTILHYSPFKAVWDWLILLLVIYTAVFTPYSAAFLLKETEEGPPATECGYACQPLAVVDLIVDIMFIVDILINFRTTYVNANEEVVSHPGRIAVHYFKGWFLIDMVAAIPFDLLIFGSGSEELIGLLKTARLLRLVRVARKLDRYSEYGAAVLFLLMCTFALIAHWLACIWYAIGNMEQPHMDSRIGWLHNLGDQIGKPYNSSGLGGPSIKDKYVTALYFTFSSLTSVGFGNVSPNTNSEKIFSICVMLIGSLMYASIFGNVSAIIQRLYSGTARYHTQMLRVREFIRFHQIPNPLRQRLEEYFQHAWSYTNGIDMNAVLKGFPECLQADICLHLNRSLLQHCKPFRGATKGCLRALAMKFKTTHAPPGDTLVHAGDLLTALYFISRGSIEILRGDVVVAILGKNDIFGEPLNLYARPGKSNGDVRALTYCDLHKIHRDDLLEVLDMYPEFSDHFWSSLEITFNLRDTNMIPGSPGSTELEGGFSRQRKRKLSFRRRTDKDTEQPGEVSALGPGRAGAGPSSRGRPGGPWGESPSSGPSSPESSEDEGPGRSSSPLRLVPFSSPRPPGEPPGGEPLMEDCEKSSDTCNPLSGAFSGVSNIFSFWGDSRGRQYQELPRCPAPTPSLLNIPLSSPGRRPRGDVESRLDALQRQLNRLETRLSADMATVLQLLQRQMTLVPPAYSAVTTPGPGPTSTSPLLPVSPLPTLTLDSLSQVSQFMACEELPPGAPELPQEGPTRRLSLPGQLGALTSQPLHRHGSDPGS
How it was run: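 hERG channel blocking tested at 10 μM, reported as % inhibition.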

Row | Structure (SMILES) | inhibition in vivo at 25 mg/kg [1] | Activity [2] | inhibition at 10 µM [3]
1 | COc1ccc(NC(=S)NCCCn2cncc2C)cc1OCCCCC1CCNCC1 | 14.4% | 100% | 35.1%
2 | COc1ccc(NC(=S)NCCCn2cncc2C)cc1OCCCN | 12.8% | 100% | 8.8%
3 | Cc1cncn1CCCNC(=S)Nc1ccc(/C=C/C(=O)N2CCN(CCN)CC2)cc1 | 22.9% | 100% | 7.2%
4 | COc1ccc(NC(=S)NCCCn2cncc2C)cc1OCCN | 35.3% | 100% | 15.3%
5 | COc1ccc(NC(=S)NCCCn2cncc2C)cc1OCCCC1CCNCC1 | 5.5% | 100% | 25.6%
6 | COc1ccc(NC(=S)NCCCn2cncc2C)cc1OCCCCN | 36.6% | 100% | 2.8%
7 | COc1ccc(NC(=S)NCCCn2cncc2C)cc1OCCC1CCNCC1 | 1.8% | 100% | 14.9%
8 | Cc1cncn1CCCNC(=S)Nc1ccc(OCC(=O)NC2CCN(CCN)CC2)cc1 |  | 100% | 19.9%
